The list is not random: actives were taken first. Their share in the collection is about 4%.
TAAR1 antagonist = human TAAR1 antagonism; Q96RJ0; CHO RD-HGA16 TAAR1, Fluo-8 calcium fluorescence, antagonist; inhibition, % at 3 µM; hit rate 1.5% among 360,000; AID 624466;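 active means inhibition above a per-plate cutoff, the mean inhibition of test compounds on that plate plus 3 SD, cut at about 49% in these data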
Target sequence (Q96RJ0 whole entry, looked up): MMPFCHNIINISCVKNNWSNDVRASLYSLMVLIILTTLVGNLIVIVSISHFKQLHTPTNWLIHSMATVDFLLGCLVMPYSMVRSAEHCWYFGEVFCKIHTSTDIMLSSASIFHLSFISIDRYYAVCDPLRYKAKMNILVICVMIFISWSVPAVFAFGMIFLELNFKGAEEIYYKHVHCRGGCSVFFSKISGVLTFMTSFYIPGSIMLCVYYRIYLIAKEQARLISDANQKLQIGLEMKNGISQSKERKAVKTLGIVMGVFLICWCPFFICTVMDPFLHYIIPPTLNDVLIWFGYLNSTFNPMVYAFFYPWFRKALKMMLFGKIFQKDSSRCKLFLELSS
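test system = CHO RD-HGA16 cells bearing hTAAR1 | replication = singlicate | controls = DMSO-only wells and EC80 β-PEA-stimulated wells | reagent = EC80 β-phenethylamine stimulus | read-out basis = percent inhibition of PEA-evoked calcium signal, max/basal emission ratio | schedule = seeding 17-24 h prior, 75-min 37 °C, 30-min RT dye loading | signal = kinetic Fluo-8 calcium fluorescence measurement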
MPTP block = inhibitors of mitochondrial permeability transition pore. isolated mouse mitochondria, Ca2+ swelling absorbance, 30 min. inhibition, % at 10 µM. hit rate 1.4% among 360,000. AID 602449;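 active means inhibition of 50% or more, scaled per plate between neutral and stimulator controls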
GPR7 antagonist = human neuropeptides B/W receptor 1 antagonism; P48145; GPR7-expressing cells, fluorescence antagonist assay; inhibition, % at 4.4 µM; hit rate 1.1% among 290,000; AID 1861; in the data active means inhibition above about 16%, passing the limit was not always enough;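 further: cells stimulated with the agonist NPW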
Target sequence (P48145 whole entry, looked up): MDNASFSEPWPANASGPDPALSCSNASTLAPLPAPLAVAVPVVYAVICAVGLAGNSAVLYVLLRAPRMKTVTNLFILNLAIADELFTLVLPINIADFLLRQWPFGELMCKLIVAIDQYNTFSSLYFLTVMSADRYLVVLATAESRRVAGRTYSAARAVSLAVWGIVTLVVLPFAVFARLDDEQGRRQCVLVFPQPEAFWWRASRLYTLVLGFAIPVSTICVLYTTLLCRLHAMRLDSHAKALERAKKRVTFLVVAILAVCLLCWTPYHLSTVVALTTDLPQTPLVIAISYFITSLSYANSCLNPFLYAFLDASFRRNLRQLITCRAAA
DAGLB inhibitor = blocks human DAGLB lipase activity | Q8NCG7 | HEK293T DAGLB membrane lysate, EnzChek fluorogenic substrate | inhibition, % at 5.17 µM | hit rate 0.059% among 340,000 | AID 504411; in the data active means inhibition above about 34%
TAAR1 ag = agonists of human TAAR1 | Q96RJ0 | CHO RD-HGA16 TAAR1, Fluo-8 calcium fluorescence; vehicle wells 0%, saturating PEA agonist 100% | activation, % at 3 µM | hit rate 0.99% among 360,000 | AID 624467;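 active means activation above the mean activation of all test compounds in the run plus 3 SD, cut at about 38% in these data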
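Benchmarks: low control DMSO, high control PEA (EC100); System: CHO RD-HGA16 cells carrying human TAAR1 plus Gα16; Detection: Fluo-8 fluorescence, 5 s baseline then 140 s kinetic read; Schedule: 17-24 h plating, Fluo-8 75 min 37 °C, 30 min RT; Read-out basis: % activation from peak over basal fluorescence ratio, DMSO-to-PEA scaled.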
MPTP counter = membrane potential counter-screen of mitochondrial pore inhibitors; shares compounds with MPTP block; isolated mitochondria, Rhodamine 123 fluorescence; inhibition, % at 10 µM; hit rate 78% among 5,000; AID 624504; in the data active means inhibition above about 22%
MPTP abs DR = MPTP inhibition, dose response swelling confirmation; shares compounds with MPTP block; isolated mitochondria swelling, absorbance; IC50, µM; hit rate 58% among 780; in the data active means IC50 below about 20 µM
MPTP cs DR = active in counter-screen for permeability transition pore inhibitors; hit rate 49% among 780; isolated mitochondria counterscreen, fluorescence read-out; IC50, µM; shares compounds with MPTP block; in the data active means IC50 below about 80 µM
Numbers stand for hits.

How did Cc1ccc(NS(=O)(=O)c2cc(C(=O)Nc3cccc([N+](=O)[O-])c3)ccc2C)cc1 do in these assays?
TAAR1 antagonist: inactive; MPTP block: inactive; GPR7 antagonist: inactive; DAGLB inhibitor: inactive; TAAR1 ag: inactive

Results for Cc1ccc(CCNc2ncnc(Cl)c2N)cc1 ?
TAAR1 antagonist: inactive; MPTP block: 101; DAGLB inhibitor: inactive; TAAR1 ag: inactive; MPTP counter: 108

What do the screens show for `CCOC(=O)c1c(C)[nH]c(C(=O)Cn2nnc(-c3ccccc3)n2)c1C`?
TAAR1 antagonist: inactive; MPTP block: inactive; GPR7 antagonist: inactive; DAGLB inhibitor: inactive; TAAR1 ag: inactive

Results for Nc1ccn([C@@H]2O[C@H](C(=O)N[C@H](Cc3ccccc3)C(=O)N3CCN(C(=O)N4CCCCC4)CC3)[C@@H](O)[C@H]2O)c(=O)n1 ?
TAAR1 antagonist: inactive; TAAR1 ag: inactive

What do the screens show for `CC(C)CC1C(=O)N(Cc2cn(Cc3ccco3)nn2)CCS(=O)(=O)N1Cc1ccc(-c2cccc(N(C)C)c2)cc1` (stereo unspecified)?
TAAR1 antagonist: inactive; MPTP block: inactive; DAGLB inhibitor: inactive; TAAR1 ag: inactive

How did C[C@@H]1ON(C)[C@H]2C[C@H]3c4[nH]c5cccc(-c6ccccc6)c5c4CCN3C[C@@H]12 do in these assays?
TAAR1 antagonist: inactive; TAAR1 ag: inactive

What do the screens show for `O=C(CCN1C(=O)/C(=C\c2cccc(Br)c2)SC1=S)NCCCN1CCOCC1`?
TAAR1 antagonist: inactive; MPTP block: 65; GPR7 antagonist: inactive; DAGLB inhibitor: inactive; TAAR1 ag: inactive; MPTP counter: inactive; MPTP abs DR: 17; MPTP cs DR: 17

How did Cc1ccc(CNc2nc(NCc3ccccc3)nc3ccsc23)c(C)c1 do in these assays?
TAAR1 antagonist: 54; MPTP block: 53; TAAR1 ag: inactive; MPTP counter: 101

Results for O=C(CSc1nnc(CNC(=O)c2ccccc2F)o1)c1ccc(Cl)cc1 ?
TAAR1 antagonist: inactive; MPTP block: 69; GPR7 antagonist: inactive; DAGLB inhibitor: inactive; TAAR1 ag: inactive; MPTP counter: inactive; MPTP abs DR: inactive; MPTP cs DR: 26

How did Cc1cc(OCc2cc(C(=O)N3CCC(Oc4cccnc4)CC3)no2)cc(C)c1Cl do in these assays?
TAAR1 antagonist: 52.5; MPTP block: 68.6; GPR7 antagonist: inactive; DAGLB inhibitor: inactive; TAAR1 ag: inactive; MPTP counter: 102.4

What do the screens show for `Cc1csc(NC(=O)Nc2ccc(Cl)cc2)n1`?
TAAR1 antagonist: inactive; MPTP block: 74; GPR7 antagonist: inactive; DAGLB inhibitor: inactive; TAAR1 ag: inactive; MPTP counter: 69

Results for Cc1ccc([C@H]2C[C@@H](n3cc(-c4ccc(F)cc4)nn3)[C@H](O)CN2C(=O)C2CCCCC2)cc1 ?
TAAR1 antagonist: inactive; MPTP block: inactive; DAGLB inhibitor: inactive; TAAR1 ag: inactive

Results for C=CCCC1CN(Cc2ccc(OC)cc2)S(=O)(=O)c2c(cccc2Sc2ccc(OC)c(OC)c2)O1 (stereo unspecified) ?
TAAR1 antagonist: inactive; TAAR1 ag: inactive

How did Cc1nc2ccc(S(=O)(=O)Nc3cccc(-c4nc5cccnc5s4)c3C)cc2s1 do in these assays?
TAAR1 antagonist: 59; MPTP block: 98; GPR7 antagonist: inactive; DAGLB inhibitor: inactive; TAAR1 ag: inactive; MPTP counter: 88

What do the screens show for `O=[N+]([O-])c1ccc(O)c(C(C#Cc2ccccc2)N2CCOCC2)c1` (stereo unspecified)?
TAAR1 antagonist: inactive; MPTP block: 68; GPR7 antagonist: inactive; DAGLB inhibitor: inactive; TAAR1 ag: inactive; MPTP counter: 87

What do the screens show for `Cc1ccc(C(=O)NC2CCCc3c2cnn3-c2ccc(F)cc2F)cn1` (stereo unspecified)?
TAAR1 antagonist: inactive; MPTP block: 52; GPR7 antagonist: inactive; DAGLB inhibitor: inactive; TAAR1 ag: inactive; MPTP counter: 91

What do the screens show for `O=C1c2cc(Cl)ccc2-c2c(O)cc(Cl)cc21`?
TAAR1 antagonist: inactive; MPTP block: 99; DAGLB inhibitor: inactive; TAAR1 ag: inactive; MPTP counter: 78

How did FC(F)(F)Oc1ccc(NC(=S)Nc2ccccc2N2CCOCC2)cc1 do in these assays?
TAAR1 antagonist: inactive; MPTP block: 90; GPR7 antagonist: inactive; DAGLB inhibitor: inactive; TAAR1 ag: inactive; MPTP counter: 81

How did O=C1NC(=S)SC1=Cc1ccccc1Cl do in these assays?
TAAR1 antagonist: inactive; MPTP block: 90; DAGLB inhibitor: inactive; TAAR1 ag: inactive; MPTP counter: 91

Results for CC(C)OC(=O)NC(C)(C)COC(=O)Nc1cccc(Cl)c1 ?
TAAR1 antagonist: inactive; MPTP block: 82; GPR7 antagonist: inactive; DAGLB inhibitor: inactive; TAAR1 ag: inactive; MPTP counter: 96

Results for COc1ccc(OCC(=O)Nc2ccccc2N2CCN(C)CC2)cc1 ?
TAAR1 antagonist: inactive; MPTP block: inactive; GPR7 antagonist: inactive; DAGLB inhibitor: inactive; TAAR1 ag: inactive

How did COc1ccc(/C=C\C(=O)O[C@@H]2C(O)C(O[C@@H]3OC(C)[C@H](O[C@@H]4OCC(O[C@H]5O[C@H](CO)[C@@H](O)C(O)C5O)C(O)C4O)C(O)C3O)[C@H](OC(=O)[C@]34CCC(C)(C)C[C@@H]3C3=CCC5[C@@]6(C)CC(O)C(O[C@@H]7OC(CO)C(O)[C@H](O)[C@H]7O)[C@@](C)(C(=O)O)C6CC[C@@]5(C)[C@]3(CO)CC4)O[C@H]2C)cc1 (stereo partly specified) do in these assays?
MPTP block: inactive; DAGLB inhibitor: inactive

How did COc1ncnc2c1ncn2CCCNC1CCN(Cc2ccccc2)CC1 do in these assays?
TAAR1 antagonist: inactive; MPTP block: inactive; DAGLB inhibitor: inactive; TAAR1 ag: inactive

Results for CC(=O)Nc1cc(-c2ccc(C(=O)NC3CC3)cc2)cn2c(-c3ccc(F)c(Cl)c3)cnc12 ?
TAAR1 antagonist: inactive; MPTP block: inactive; TAAR1 ag: inactive

What do the screens show for `O=C(COC(=O)[C@H](Cc1ccccc1)NC(=O)c1ccco1)Nc1ccccc1`?
TAAR1 antagonist: inactive; MPTP block: inactive; DAGLB inhibitor: inactive; TAAR1 ag: inactive

How did Clc1ccc(Oc2ncnc3oc(-c4ccccc4)cc23)cc1 do in these assays?
TAAR1 antagonist: inactive; MPTP block: inactive; GPR7 antagonist: inactive; DAGLB inhibitor: inactive; TAAR1 ag: inactive

What do the screens show for `CCC(NC(=O)c1cc(COc2cncc(Cl)c2)on1)c1ccncc1` (stereo unspecified)?
TAAR1 antagonist: inactive; MPTP block: inactive; GPR7 antagonist: inactive; DAGLB inhibitor: inactive; TAAR1 ag: inactive

How did OC(CNCCC(c1ccccc1)c1ccccc1)COc1ccccc1 (stereo unspecified) do in these assays?
TAAR1 antagonist: inactive; MPTP block: 77; GPR7 antagonist: inactive; DAGLB inhibitor: inactive; TAAR1 ag: inactive; MPTP counter: inactive; MPTP abs DR: 2.9; MPTP cs DR: 18

How did CC(NCC(=O)Nc1cc(S(=O)(=O)N2CCOCC2)ccc1Cl)c1ccc(Cl)cc1Cl (stereo unspecified) do in these assays?
TAAR1 antagonist: inactive; MPTP block: inactive; DAGLB inhibitor: inactive; TAAR1 ag: inactive
